Values after ≈ are worked out from the molar mass of the structure shown.
Experiments:
[1] = Thermodynamic aqueous solubility of the compound at pH 6.8; assay type: physicochemical; settings: buffer; for solubility thermodynamic: read-out: Therm_solubility
[2] = molecular target: 3',5'-cyclic-AMP phosphodiesterase 4D (Homo sapiens, UniProt Q08499); test: Inhibition of human PDE4D-mediated [3H]CAMP hydrolysis after 30 to 60 mins by scintillation proximity assay
Method in brief: (§1)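 Enzyme was diluted in 10 mM Tris-HCl pH 7.5 with 1 mM EDTA to give 10–30% substrate hydrolysis. Substrate was [3H]-cAMP (0.1 μCi) with 1 μM cAMP. Inhibitors were tested at 10 concentrations with 1% DMSO, 30−60 min at room temperature, stopped with PDE SPA beads and counted. IC50 came from curves. Mean of ≥2 experiments in duplicate, SEM where n ≥ 3.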

[3] = molecular target: Phosphodiesterase 4 (Homo sapiens, UniProt P27815+Q08499+Q07343+Q08493); test: Inhibition of PDE4 in human PBMC assessed as inhibition of LPS-induced TNFalpha production incubated for 10 mins prior to LPS-challenge measured after 20 hrs by sandwich ELISA
Method in brief: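 Human PBMC were isolated from normal donors by Ficoll−Hypaque and grown at 1 × 10⁶ cells/mL in RPMI1640 with 10% FCS. Compound was preincubated 10 min, then LPS added (10 ng/mL, stock added). Cells were incubated 20 h at 37 °C in 5% CO₂. Supernatant TNF-α was measured by sandwich ELISA at OD405 (sensitivity ~10 pg/mL). IC50 came from inhibition curves.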

[4] = molecular target: 3',5'-cyclic-AMP phosphodiesterase 4A (Homo sapiens, UniProt P27815); test: Inhibition of human PDE4A-mediated [3H]CAMP hydrolysis after 30 to 60 mins by scintillation proximity assay; method in brief: as §1
[5] = molecular target: 3',5'-cyclic-AMP phosphodiesterase 4B (Homo sapiens, UniProt Q07343); test: Inhibition of human PDE4B-mediated [3H]CAMP hydrolysis after 30 to 60 mins by scintillation proximity assay; method in brief: as §1
[6] = Cmax in rat at 2.1 umol/kg, po; assay type: ADME, organism-based; set-up: dose 2.1 umol/kg, route oral; settings: in vivo
Method in brief: (§2)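 Rat PK after iv and po dosing, some compounds given as the potassium or sodium salt. Vehicle was PBS or 25/75 PEG200/PBS. Dose matched formulation strength: iv 1.05, 2.1 or 4.2 μmol/kg; po 2.1 or 4.2 μmol/kg. For some compounds iv and po used the same dose (2.1 or 4.2 μmol/kg).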

[7] = tested on: Rattus norvegicus; test: Oral bioavailability in rat at 2.1 umol/kg; assay type: ADME, organism-based; settings: in vivo; method in brief: as §2
[8] = Volume of distribution at steady state in rat at 2.1 umol/kg, iv; assay type: ADME, organism-based; settings: in vivo, read-out: Vdss; method in brief: as §2
[9] = tested on: Rattus norvegicus; test: (§3) AUC total in rat at 2.1 umol/kg, po; assay type: ADME, organism-based, Plasma; settings: in vivo; method in brief: as §2
[10] = Half life in rat at 2.1 umol/kg, po; assay type: ADME, organism-based; settings: in vivo; method in brief: as §2
[11] = tested on: Rattus norvegicus; test: Antiinflammatory activity in po dosed ovalbumin-sensitized Brown Norway rat assessed as inhibition of ovalbumin-induced eosinophil influx into BALF administered 2 hrs prior to ovalbumin-challenge measured after 24 hrs; assay type: functional
Method in brief: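 Brown Norway rats were actively sensitized and dosed orally at 0.3, 1 or 3 mg/kg, or with vehicle PEG200:saline 1:1, 2 h before inhaled ovalbumin challenge. Saline-challenged rats served as controls. Eosinophils were counted in BAL fluid 24 h after challenge. Mean ± SEM, 5−10 animals per group. ED50 was estimated.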

[12] = tested on: Mustela putorius furo; test: Toxicity in ferret assessed as emesis at 0.075 to 4.8 mg/kg, po after 4 hrs; assay type: organism-based; set-up: dose 0.075-4.8 mg/kg, route oral; settings: in vivo
[13] = tested on: Mus musculus; test: Antiinflammatory activity in po dosed BALB/c mouse assessed as inhibition of LPS-induced neutrophil influx into BALF administered 1 hr prior to LPS-challenge measured after 3 hrs; assay type: functional
Method in brief: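 Mice were given vehicle (PEG200:saline 1:1) or compound orally at 1−30 mg/kg, 1 h before LPS challenge. The control group got vehicle with PBS challenge. Animals were killed 3 h after challenge. Pooled from two experiments, 6−15 mice per group. Mann−Whitney test versus vehicle/LPS animals.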

[14] = Half life in ferret at 3.42 umol/kg, ig; assay type: ADME, organism-based, Mustela putorius furo; settings: in vivo, po
Method in brief: (§4)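 Ferret PK after intragastric dosing as a solution in PEG200/saline (50/50, v/v) at 3.42 μmol/kg, with one compound at 2.98 μmol/kg. Plasma levels were measured. Detection limits were 0.5 μM for roflumilast and <0.02 μM for its N-oxide metabolite.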

[15] = Tmax in ferret at 3.42 umol/kg, ig; assay type: ADME, organism-based, Mustela putorius furo; settings: in vivo, po; method in brief: as §4
[16] = AUC total in ferret at 3.42 umol/kg, ig; assay type: ADME, organism-based, Mustela putorius furo; settings: plasma, po; method in brief: as §4
[17] = Cmax in ferret at 3.42 umol/kg, ig; assay type: ADME, organism-based, Mustela putorius furo; set-up: dose 3.42 umol/kg, route intragastric; settings: in vivo, po; method in brief: as §4
[18] = Clearance in rat at 1.05 umol/kg, iv; assay type: ADME, organism-based; settings: in vivo; method in brief: as §2
[19] = Tmax in rat at 2.1 umol/kg, po; assay type: ADME, organism-based; settings: in vivo; method in brief: as §2
[20] = as §3; assay type: ADME, organism-based, Plasma; settings: plasma, 2.1 umol/kg; method in brief: as §2
[21] = Volume of distribution at steady state in rat at 1.05 umol/kg, iv; assay type: ADME, organism-based; settings: in vivo, read-out: Vdss; method in brief: as §2

3',5'-cyclic-AMP phosphodiesterase 4A, sequence (P27815 whole entry): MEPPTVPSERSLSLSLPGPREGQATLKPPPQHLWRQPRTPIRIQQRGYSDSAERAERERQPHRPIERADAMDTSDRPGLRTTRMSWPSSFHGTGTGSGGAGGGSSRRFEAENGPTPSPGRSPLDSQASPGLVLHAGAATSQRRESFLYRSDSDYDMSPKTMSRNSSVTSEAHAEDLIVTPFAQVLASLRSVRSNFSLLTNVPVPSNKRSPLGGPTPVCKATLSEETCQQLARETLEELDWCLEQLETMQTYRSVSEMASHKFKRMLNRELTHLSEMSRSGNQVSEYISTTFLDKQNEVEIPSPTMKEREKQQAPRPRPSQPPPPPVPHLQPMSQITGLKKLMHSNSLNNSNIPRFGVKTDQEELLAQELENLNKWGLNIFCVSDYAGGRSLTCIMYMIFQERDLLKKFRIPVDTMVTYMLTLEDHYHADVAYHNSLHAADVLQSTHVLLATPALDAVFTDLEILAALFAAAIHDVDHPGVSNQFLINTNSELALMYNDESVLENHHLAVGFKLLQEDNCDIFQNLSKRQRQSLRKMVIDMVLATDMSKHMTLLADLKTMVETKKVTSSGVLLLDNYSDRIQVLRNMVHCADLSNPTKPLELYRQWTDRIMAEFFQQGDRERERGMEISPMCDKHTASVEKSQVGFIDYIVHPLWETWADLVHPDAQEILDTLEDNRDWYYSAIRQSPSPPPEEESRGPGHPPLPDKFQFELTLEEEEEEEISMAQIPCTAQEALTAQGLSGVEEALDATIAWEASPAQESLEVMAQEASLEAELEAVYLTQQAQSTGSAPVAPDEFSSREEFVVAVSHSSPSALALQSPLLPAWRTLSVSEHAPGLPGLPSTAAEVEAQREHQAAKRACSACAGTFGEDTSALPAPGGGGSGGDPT
3',5'-cyclic-AMP phosphodiesterase 4D, sequence (Q08499 whole entry): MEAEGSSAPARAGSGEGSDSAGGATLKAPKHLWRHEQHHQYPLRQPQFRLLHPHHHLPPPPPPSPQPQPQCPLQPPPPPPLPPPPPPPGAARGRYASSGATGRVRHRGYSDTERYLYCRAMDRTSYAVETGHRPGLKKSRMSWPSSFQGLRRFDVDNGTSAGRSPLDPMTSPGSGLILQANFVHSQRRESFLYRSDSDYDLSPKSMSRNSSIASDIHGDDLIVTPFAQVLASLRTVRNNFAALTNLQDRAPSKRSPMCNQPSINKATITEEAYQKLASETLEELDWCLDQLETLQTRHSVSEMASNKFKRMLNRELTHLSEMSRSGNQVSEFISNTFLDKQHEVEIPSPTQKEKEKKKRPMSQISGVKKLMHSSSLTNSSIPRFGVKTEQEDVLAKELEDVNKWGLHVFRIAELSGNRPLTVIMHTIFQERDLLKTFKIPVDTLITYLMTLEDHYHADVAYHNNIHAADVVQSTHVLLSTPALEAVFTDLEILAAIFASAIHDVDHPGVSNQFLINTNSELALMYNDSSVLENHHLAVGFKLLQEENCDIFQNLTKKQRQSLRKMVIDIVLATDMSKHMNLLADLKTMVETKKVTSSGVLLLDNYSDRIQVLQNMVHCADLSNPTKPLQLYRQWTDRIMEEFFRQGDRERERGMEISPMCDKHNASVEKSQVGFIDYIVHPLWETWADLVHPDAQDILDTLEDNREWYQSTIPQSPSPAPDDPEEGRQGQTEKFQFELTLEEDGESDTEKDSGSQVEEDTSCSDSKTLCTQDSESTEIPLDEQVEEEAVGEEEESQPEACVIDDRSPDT
3',5'-cyclic-AMP phosphodiesterase 4B, sequence (Q07343 whole entry): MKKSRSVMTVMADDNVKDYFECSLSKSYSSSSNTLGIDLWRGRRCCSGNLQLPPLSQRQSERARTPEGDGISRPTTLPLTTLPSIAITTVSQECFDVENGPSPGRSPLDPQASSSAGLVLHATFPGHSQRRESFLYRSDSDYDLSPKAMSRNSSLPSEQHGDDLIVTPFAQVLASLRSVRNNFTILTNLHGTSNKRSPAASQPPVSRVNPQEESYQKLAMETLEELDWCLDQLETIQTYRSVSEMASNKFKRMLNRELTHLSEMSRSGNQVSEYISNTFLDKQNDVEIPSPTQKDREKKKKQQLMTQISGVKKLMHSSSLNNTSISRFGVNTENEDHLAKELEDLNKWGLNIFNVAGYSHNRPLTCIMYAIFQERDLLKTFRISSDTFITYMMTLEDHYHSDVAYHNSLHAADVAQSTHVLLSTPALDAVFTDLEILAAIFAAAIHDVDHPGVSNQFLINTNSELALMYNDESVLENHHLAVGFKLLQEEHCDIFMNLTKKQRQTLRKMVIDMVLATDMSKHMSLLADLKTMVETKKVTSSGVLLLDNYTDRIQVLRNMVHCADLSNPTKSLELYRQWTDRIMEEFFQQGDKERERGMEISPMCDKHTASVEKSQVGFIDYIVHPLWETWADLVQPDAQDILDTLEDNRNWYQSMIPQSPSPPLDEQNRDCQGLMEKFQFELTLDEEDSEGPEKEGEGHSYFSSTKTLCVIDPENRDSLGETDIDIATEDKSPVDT

| Compound | solubility thermodynamic [1] [µg/mL] | IC50 [2] [nM] | IC50 [3] [nM] | IC50 [4] [nM] | IC50 [5] [nM] | Activity [12] | ED50 [11] [mg/kg] | other results |
| --- | --- | --- | --- | --- | --- | --- | --- | --- |
| O=C([O-])[C@H]1CC[C@H](c2cc3cccnc3c(-c3cccc(F)c3)n2)CC1.[K+] | – | – | – | – | – | – | – | Cmax [6]: 4.6 µM; F [7]: 52%; Vd [8]: 0.09 L/kg; AUC [9]: 4408 µM·min; half-life [10]: 9 h |
| O=C(O)[C@H]1CC[C@H](c2cc3cccnc3c(-c3cccc(F)c3)n2)CC1 [listing 1 of 2 here] | – | – | – | – | – | – | – | inhibition [11]: Dose-dependent effect |
| O=C(Nc1c(Cl)cncc1Cl)c1ccc(OC(F)F)c(OCC2CC2)c1 [ROFLUMILAST] | – | – | – | – | – | Toxic | 0.74 | ED50 [13]: 12.4 mg/kg |
| COc1cccc(-c2nc([C@H]3CC[C@H](C(=O)O)CC3)cc3cccnc23)c1 | – | 64 | 151 | 242 | 156 | – | – | Therm_solubility [1]: 150 µg/mL |

Second part, led by results:

| solubility thermodynamic [1] [µg/mL] | IC50 [2] [nM] | IC50 [3] [nM] | IC50 [4] [nM] | IC50 [5] [nM] | Compound | Activity [12] | ED50 [11] [mg/kg] | other results |
| --- | --- | --- | --- | --- | --- | --- | --- | --- |
| > 4000 | 51 | 769 | 587 | 1330 | O=C(O)C1CCN(c2cc3cccnc3c(-c3cccc(F)c3)n2)CC1 | – | – | – |
| 1100 (≈ 2910 µM) | 6 | 19 | 27 | 17 | CSc1cccc(-c2nc([C@H]3CC[C@H](C(=O)O)CC3)cc3cccnc23)c1 | – | – | – |
| 140 (≈ 381 µM) | 30 | 541 | 364 | 187 | O=C(O)C1CCN(c2cc3cccnc3c(-c3cccc(Cl)c3)n2)CC1 | – | – | – |
| – | 32 | 126 | 123 | 34 | O=C(O)[C@H]1CC[C@H](c2cc3cccnc3c(-c3cccc(F)c3)n2)CC1 [listing 2 of 2 here] | Non-toxic | 1.2 | Therm_solubility [1]: 920 µg/mL; half-life [14]: 3.2 h; Tmax [15]: 1.5 h; ED50 [13]: 11.2 mg/kg; AUC [16]: 59.3 µM·h; Cmax [17]: 12.3 µM |
| 6 (≈ 14.4 µM) | 24 | 52 | 107 | 43 | O=C(O)[C@H]1CC[C@H](c2cc3cccnc3c(-c3cccc(OC(F)(F)F)c3)n2)CC1 | Non-toxic | 2 | half-life [14]: 1.87 h; Tmax [15]: 1.75 h; AUC [16]: 49.7 µM·h; Cmax [17]: 10.5 µM |
| > 4000 | 19 | 851 | 271 | 168 | N#Cc1cccc(-c2nc(N3CCC(C(=O)O)CC3)cc3cccnc23)c1 | – | – | clearance [18]: 1.16 mL/min/kg; Cmax [6]: 2.8 µM; Tmax [19]: 2.15 h; F [7]: 158%; AUC [20]: 46.1 µM·h; half-life [10]: 23 h; Vd [21]: 0.72 L/kg |
